Data published in ChEMBL document CHEMBL1157710, “Identification of triazinoindol-benzimidazolones as nanomolar inhibitors of the Mycobacterium tuberculosis enzyme TDP-6-deoxy-d-xylo-4-hexopyranosid-4-ulose 3,5-epimerase (RmlC)” (Bioorg Med Chem, 2010).
In brackets after ≈: the same amount, converted by molar mass. Activity calls are given as the source filed them. No cut-off for these calls is given here.

Assays:
[1] = molecular target: T1, dTDP-4-dehydrorhamnose 3,5-epimerase /dTDP-4-dehydrorhamnose reductase (Mycobacterium tuberculosis (strain ATCC 25618 / H37Rv), UniProt P9WH09+P9WH11); assay: Inhibition of Mycobacterium tuberculosis RmlC/RmlD expressed in Escherichia coli by spectrophotometry
T1 sequence (P9WH09 whole entry): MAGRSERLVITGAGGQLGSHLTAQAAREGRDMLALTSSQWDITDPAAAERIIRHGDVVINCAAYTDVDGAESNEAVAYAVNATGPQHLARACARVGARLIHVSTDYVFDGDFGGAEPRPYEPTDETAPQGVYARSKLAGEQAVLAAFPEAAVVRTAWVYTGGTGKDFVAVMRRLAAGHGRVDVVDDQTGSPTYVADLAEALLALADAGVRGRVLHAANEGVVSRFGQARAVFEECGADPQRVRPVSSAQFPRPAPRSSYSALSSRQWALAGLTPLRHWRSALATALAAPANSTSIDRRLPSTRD
T1 sequence (P9WH11 whole entry): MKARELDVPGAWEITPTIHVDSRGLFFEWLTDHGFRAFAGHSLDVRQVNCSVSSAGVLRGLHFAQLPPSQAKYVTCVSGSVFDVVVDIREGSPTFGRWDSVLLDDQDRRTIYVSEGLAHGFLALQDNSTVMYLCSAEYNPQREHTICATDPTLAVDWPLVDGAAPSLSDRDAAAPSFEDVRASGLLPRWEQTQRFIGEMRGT
Outline: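 Final RmlC 2.63 × 10−4 μg/μl, RmlD 6.53 × 10−4 μg/μl, NADPH 25 μM, TDP-KDX 200 μM. A 16-point 2-fold series (55 μM to 1.7 nM) was read as the 90-min drop in 340/460 nm fluorescence at 25 °C, in triplicate. IC50 came from a 4-parameter logistic fit.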

[2] = molecular target: T2, dTDP-4-dehydrorhamnose 3,5-epimerase (Mycobacterium tuberculosis (strain CDC 1551 / Oshkosh)) (UniProt P9WH10); assay: Inhibition of Mycobacterium tuberculosis RmlC expressed in Escherichia coli at 0.25 uM by spectrophotometry
T2 sequence (whole entry): T1 sequence (P9WH11 whole entry)

[3] = molecular target: T2, dTDP-4-dehydrorhamnose 3,5-epimerase (Mycobacterium tuberculosis (strain CDC 1551 / Oshkosh)); assay: Inhibition of Mycobacterium tuberculosis RmlC expressed in Escherichia coli at 0.5 uM by spectrophotometry
[4] = molecular target: T2, dTDP-4-dehydrorhamnose 3,5-epimerase (Mycobacterium tuberculosis (strain CDC 1551 / Oshkosh)); assay: Inhibition of Mycobacterium tuberculosis RmlC expressed in Escherichia coli at 5 uM by spectrophotometry
[5] = molecular target: T3, dTDP-4-dehydrorhamnose 3,5-epimerase (Mycobacterium tuberculosis (strain CDC 1551 / Oshkosh), UniProt P9WH10); assay: Inhibition of Mycobacterium tuberculosis RmlC expressed in Escherichia coli by spectrophotometry
T3 sequence (P9WH10 whole entry): T1 sequence (P9WH11 whole entry)
Outline: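 96-well absorbance assay at 340 nm (NADPH to NADP) in 200 μl of 50 mM MOPS pH 7.4 with 10% glycerol, 0.01% Triton X-100 and 1 mM MgCl2. Final RmlC 70 nM, RmlD 5 nM, TDP-KDX 200 μM, NADPH 25 μM; compound added in 4 μl DMSO. Reactions were started with RmlC and followed 80 min; IC50 came from initial velocities.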

[6] = molecular target: T2, dTDP-4-dehydrorhamnose 3,5-epimerase (Mycobacterium tuberculosis (strain CDC 1551 / Oshkosh)); assay: Competitive inhibition of Mycobacterium tuberculosis RmlC expressed in Escherichia coli assessed as increase in Km of TDP-KDX
Outline: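 Competitive-mode test: TDP-KDX varied 0–100 μM with inhibitor at 0, 0.1, 0.15 and 0.2 μM. Km and Vmax were fitted by non-linear regression. Km(obs) was plotted against inhibitor concentration, and Ki was taken from the slope (Km/Ki, Km as y-intercept).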

[7] = molecular target: T2, dTDP-4-dehydrorhamnose 3,5-epimerase (Mycobacterium tuberculosis (strain CDC 1551 / Oshkosh)); assay: Reversible inhibition of Mycobacterium tuberculosis RmlC expressed in Escherichia coli by time-dependence study
Outline: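 RmlD, TDP-KDX and NADPH were added, and the NADPH fluorescence decrease was followed over 200 min. Slopes from the later phase were compared with a no-compound control.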

[8] = system: Mycobacterium tuberculosis; assay: Antimycobacterial activity against Mycobacterium tuberculosis H37Rv by microbroth dilution method; assay type: functional
[9] = Cytotoxicity against HAEC after 24 hrs; parameters: species or system Homo sapiens
Outline: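 Human aortic endothelial cells were seeded at 1000 cells/well in EGM-2 and held 24 hr at 37 °C. They were then exposed 24 hr at 37 °C to a 16-point 2-fold series (final 100 μM to 3 nM) with a DMSO solvent control. Viability was read by CellTiter-Glo luminescence after 10 min, in triplicate.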

| Compound | IC50 [5] | MIC [8] | other results |
| --- | --- | --- | --- |
| CCn1c2ccccc2c2nnc(SCCCn3c(=O)[nH]c4ccccc43)nc21 | 200 nM | 19 µg/mL (≈ 47 µM) | IC50 [1]: 398 nM; inhibition [2]: 52%; inhibition [3]: 72%; inhibition [4]: 83%; Ki [5]: 100 nM; Activity [6]: Active; inhibition [7]: Active; IC50 [9]: 75000 nM |
| C=CCn1c2ccccc2c2nnc(S(=O)(=O)CCCn3c(=O)[nH]c4ccccc43)nc21 | 400 nM |  |  |
| C=CCn1c2ccc(C)cc2c2nnc(SCCCn3c(=O)[nH]c4ccccc43)nc21 | 20000 nM | 25 µg/mL (≈ 58.1 µM) |  |
| CCn1c2ccccc2c2nnc(S(=O)(=O)CCCn3c(=O)[nH]c4ccccc43)nc21 | 800 nM |  |  |
| O=c1[nH]c2ccccc2n1CCCSc1nnc2c(n1)[nH]c1ccccc12 | 3300 nM |  |  |
| C=CCn1c2ccccc2c2nnc(SCCCn3c(=O)[nH]c4ccccc43)nc21 | 120 nM | 13 µg/mL (≈ 31.2 µM) | Ki [5]: 62 nM |
| O=c1[nH]c2ccccc2n1CCCSc1nnc2c3ccccc3n(Cc3ccccc3)c2n1 | 2900 nM | > 50 µg/mL |  |
| CCCn1c2ccccc2c2nnc(SCCCn3c(=O)[nH]c4ccccc43)nc21 | 1250 nM | 9 µg/mL (≈ 21.5 µM) |  |
| Cn1c2ccccc2c2nnc(SCCCn3c(=O)[nH]c4ccccc43)nc21 | 500 nM | 9 µg/mL (≈ 23 µM) |  |
| C=CCn1c2ccccc2c2nnc(SCn3c(=O)[nH]c4ccccc43)nc21 | 10300 nM |  |  |
